Reference: article PMC9071996 (RSC Advances, 2019)

How the values were obtained:
[1] = tested on: MDA-MB-231 cells; assay: Western blot of apoptosis related proteins; assay type: cell-based, human; conditions: 2.5, 5 and 10 μM, 72 h, vs control
Method in brief: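 Western blot on lysates of MDA-MB-231 cells treated for 72 h with test compound at 2.5, 5 and 10 μM, compared with untreated control. Proteins probed: Bcl-2, Bax, cytochrome C and caspase-3. β-actin served as internal reference, and band levels were analysed statistically.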

[2] = tested on: MDA-MB-231 cells; assay: Cell cycle assay; assay type: cell-based, human; conditions: 72 h, control 56.86%
Method in brief: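 Test compound applied to MDA-MB-231 cells at 2.5, 5 and 10 μM for 72 h. Cells stained with propidium iodide, and DNA content measured by flow cytometry. Percentages of cells in each cell-cycle phase were calculated against an untreated control.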

[3] = tested on: MDA-MB-231 cells; assay: Intracellular ROS level; assay type: cell-based, human
[4] = tested on: MDA-MB-231 cells; assay: Mitochondrial membrane potential assay; assay type: cell-based, human; conditions: 72 h, control 3.9%
Method in brief: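 Mitochondrial membrane potential measured by flow cytometry in MDA-MB-231 cells after 72 h with test compound at 2.5, 5 or 10 μM, against an untreated control. Red and green fluorescent populations were quantified. The green-fluorescent fraction was taken as cells with collapsed ΔΨm.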

[5] = tested on: MDA-MB-231 cells; assay: Annexin V-APC/7-AAD apoptosis assay; assay type: cell-based, human; conditions: 72 h, control 1.98%
Method in brief: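 MDA-MB-231 cells exposed to test compound at 2.5, 5 or 10 μM for 72 h, with untreated cells as control. Cells then double-stained with Annexin V-APC and 7-AAD and analysed by flow cytometry. Annexin V+/7-AAD− cells scored as early apoptotic. 7-AAD-positive Annexin V+ cells scored as late apoptotic. Results shown as dot-plot quadrants and a histogram.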

[6] = tested on: MDA-MB-231 cells; assay: MTS cytotoxicity assay, MDA-MB-231; assay type: cell-based; conditions: Homo sapiens, MDA-MB-231, 72 h, read-out: IC50 (μM) MBA-MD-231
Method in brief: (§1)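 MTS viability assay in A549, MDA-MB-231 and RPMI-8226 human cancer cells. All compounds were first screened at 10 and 50 μM. Compounds that crossed a set viability threshold in this screen went on to IC50 determination.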

[7] = tested on: GES-1 cells; assay: MTS cytotoxicity assay, normal GES-1 cells; assay type: cell-based; conditions: Homo sapiens, GES1, 72 h, read-out: IC50 (μM) GES-1
[8] = tested on: RPMI-8226 cells; assay: MTS cytotoxicity assay, RPMI-8226; assay type: cell-based; conditions: Homo sapiens, RPMI-8226, 72 h, read-out: IC50 (μM) RPMI-8226
Method in brief: as §1

[9] = tested on: A549 cells; assay: MTS cytotoxicity assay, A549; assay type: cell-based; conditions: Homo sapiens, A549, 72 h, read-out: IC50 (μM) A549
Method in brief: as §1

Compound: CC12CCC(c3c(-c4ccc(Cl)cc4)nc(N)nc31)C2(C)C (stereo not drawn) [Compound 3f, 4-(4-Chlorophenyl)-8,9,9-trimethyl-5,6,7,8-tetrahydro-5,8-methanoquinazolin-2-amine]
- expression of anti-apoptosis protein Bcl-2 [1]: downregulated dose-dependently
- expression of caspase-3 [1]: upregulation
- expression of cytochrome C [1]: upregulation
- expression of pro-apoptotic protein Bax [1]: up-regulated
- percentage of cells in G0/G1 phase ([2]; 2.5 μM): 64.89%
- percentage of cells in G0/G1 phase ([2]; 5 μM): 78.02%
- percentage of cells in G0/G1 phase ([2]; 10 μM): 81.72%
- level of ROS (DCFH-DA positive cells) ([3]; 10.0 μM, 72 h, control 5.13%): 63.4%
- increase of ROS level in comparison to the control group ([3]; 10 μM, 63.4% vs control 5.13%): ~12 times
- Percentage (%) green fluorescence (cells with a collapsed ΔΨm) ([4]; 2.5 μM): 10.4%
- Percentage (%) green fluorescence (cells with a collapsed ΔΨm) ([4]; 5 μM): 33.6%
- Percentage (%) green fluorescence (cells with a collapsed ΔΨm) ([4]; 10 μM): 53.2%
- Apoptosis rate (%) (total early and late) ([5]; 2.5 μM): 9.47%
- Apoptosis rate (%) (total early and late) ([5]; 10 μM): 57.9%
- IC50 [6]: 5 ± 0.14 µM
- IC50 [7]: > 50 µM
- IC50 [8]: 8.64 ± 0.24 µM
- IC50 [9]: 7.65 ± 0.21 µM
